The values below come from PMC3241894 (ACS chemical biology, 2011).

Each structure is given as a SMILES string.

The subject of data set [1] is FKBP52 and Hsp90 binding interaction. Put plainly: pure protein binding assay FKBP52 and Hsp90. The arrangement: species or system human. Conditions: 100 nM Hsp90, 50 nM GST-FKBP52, 0–10 µM compound.
For data set [2], the system named is FKBP38 and Hsp90 binding interaction. In words: pure protein binding assay FKBP38 and Hsp90. Conditions: 100 nM Hsp90, 50 nM GST-FKBP38, 0–10 µM compound. Set-up: species or system human.
The test system of the next data set is HeLa cells. In words: Hsp90 over-expression experiments, cell survival. The format is cell-based. Conditions: pCMV-Hsp90 vs pCMV control, compound 1 50 µM, 2 5 µM, 17-AAG 100 nM. A digest of the protocol:
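HeLa cells (~30% confluent) were co-transfected by PolyFect with HSP90α and HSP90β plasmids (0.5 µg each) or empty pCMV (1 µg). Hsp90 overexpression was checked by Western blot. After 24 h, cells received DMSO (control), test compound (50 or 5 µM) or 17-AAG (100 nM), and survival was read by CCK-8. Three repeats, mean ± SEM.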

Another data set deals with Hsp70. In words: Hsp70 up-regulation in compound-treated cells. In kind it is cell-based. Conditions: HCT-116 cells, 24 hours. In a few lines: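 HCT-116 cells exposed for 24 h to test compound (0–25 µM), or to 17-AAG (0–200 nM) as reference Hsp90 inhibitor. Cells were then harvested and lysed, and lysates probed for Hsp70 by Western blot with GAPDH as loading control. Experiments were repeated three times, reported as mean ± SEM, and compared by unpaired t-test.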

In the case of `C=CCNC1=C2C[C@@H](C)C[C@H](OC)[C@H](O)[C@@H](C)/C=C(\C)[C@H](OC(N)=O)[C@@H](OC)/C=C\C=C(/C)C(=O)NC(=CC1=O)C2=O` [17-AAG, 17-(allylamino)-17-demethoxygeldanamycin], the “inhibition of binding between Hsp90 and FKBP52” value in data set [1] is listed as “do not affect”. In addition, the “inhibition of binding between Hsp90 and FKBP38” value in data set [2] is “do not affect”. Moreover, in the data set with HeLa cells, the “cytotoxic effect on Hsp90 over-expressing cells relative to control cells” value is on record as “also true”. The “Hsp70 up-regulation over control” value in the data set with Hsp70 was determined as 100%.
